Assay results pooled from the literature.
Protocols differ between the studies behind these lines.
Target: Protein kinase C epsilon type (PRKCE, Homo sapiens, UniProt Q02156)
Sequence (Q02156 1-737, as in one of the studies): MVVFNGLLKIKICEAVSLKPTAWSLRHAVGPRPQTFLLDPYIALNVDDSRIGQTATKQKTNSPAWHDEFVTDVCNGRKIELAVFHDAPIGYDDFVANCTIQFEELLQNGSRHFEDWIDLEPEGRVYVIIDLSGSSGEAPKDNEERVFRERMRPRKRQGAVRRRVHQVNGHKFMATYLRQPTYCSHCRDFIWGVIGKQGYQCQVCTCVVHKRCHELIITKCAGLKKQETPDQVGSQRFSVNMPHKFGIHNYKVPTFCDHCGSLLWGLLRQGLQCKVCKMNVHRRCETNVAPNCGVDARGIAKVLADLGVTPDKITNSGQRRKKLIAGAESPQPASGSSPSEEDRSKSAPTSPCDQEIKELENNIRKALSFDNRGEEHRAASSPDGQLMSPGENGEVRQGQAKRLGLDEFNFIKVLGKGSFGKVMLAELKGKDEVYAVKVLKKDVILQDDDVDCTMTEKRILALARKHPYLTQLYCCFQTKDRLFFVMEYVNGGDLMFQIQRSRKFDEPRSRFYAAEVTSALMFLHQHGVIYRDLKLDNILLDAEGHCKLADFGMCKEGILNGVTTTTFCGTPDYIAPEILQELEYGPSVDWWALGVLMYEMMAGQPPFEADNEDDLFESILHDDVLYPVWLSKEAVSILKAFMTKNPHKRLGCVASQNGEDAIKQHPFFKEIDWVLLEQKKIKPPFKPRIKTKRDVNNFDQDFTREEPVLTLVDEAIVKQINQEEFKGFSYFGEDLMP

Structure (SMILES)	effect on	technique	tested at	remaining binding [%]
O=C(c1ccc(Nc2ncc(Cl)c(-c3cc4ccccc4s3)n2)cc1)N1CCC(N2CCCC2)CC1	binding	competition with immobilised ligand	1 µM	50
CS(=O)(=O)N1CCCC(NC(=O)[C@H](CCC2CCCCC2)NC(=O)c2ccc(CNc3ncnc4c3nnn4-c3ccccc3)cc2)C1 (some centres unmarked)	cell-free assay	competition with immobilised ligand	0.1 µM	63
CCN1CCN(Cc2ccc(C(=O)Nc3ccc(C)c(Oc4ccc5c(c4)CC(=O)N5)c3)cc2C(F)(F)F)CC1	binding	competition with immobilised ligand	1 µM	100
F[C@@H]1CCN(c2nccc(-c3cnn4ncccc34)n2)C1	binding	–	1 µM	88
Cc1c[nH]c2nccc(Oc3c(F)cc(Nc4cc(Cl)nc(N)n4)cc3F)c12	cell-free assay	competition with immobilised ligand	0.1 µM	96
Cc1cnc(Nc2ccc(C(=O)N3CCC(N4CCCC4)CC3)cc2)nc1-c1cc2ccccc2s1	binding	competition with immobilised ligand	1 µM	26
CN(C)c1nccc(-c2cnn3ncccc23)n1	binding	–	1 µM	100
COc1ncc2cc3ccccc3nc2c1C#N	cell-free assay	competition with immobilised ligand	5 µM	89
Cn1nc(C(=O)NCc2ccc(C(=O)O)cc2)cc1-c1ccc2[nH]ccc2c1	cell-free assay	competition with immobilised ligand	0.1 µM	64
Nc1ncc2c(n1)-c1c([nH]c3ccc(C#CC4CC4)cc13)CCCC2	binding	competition with immobilised ligand	1 µM	98
CCS(=O)(=O)c1cc2cc(C[C@](O)(CC(C)(C)c3ccc(F)cc3C(N)=O)C(F)(F)F)[nH]c2cn1	cell-free assay	competition with immobilised ligand	1 µM	96
C[C@@H]1CCN(c2nccc(-c3cnn4ncccc34)n2)C1	binding	–	1 µM	100
C[C@@H]1CN(c2ccc3ncc(-c4ccc5[nH]nc(C6CC6)c5c4)n3n2)C[C@H](C)O1	binding	competition with immobilised ligand	0.5 µM	64
COCCOc1nc(-c2ccc(Cl)nc2)nc2c1CN(C(=O)c1ncn3ccccc13)CC2	cell-free assay	competition with immobilised ligand	0.1 µM	89
N[C@@H]1CCN(c2nccc(-c3cnn4ncccc34)n2)C1	binding	–	1 µM	97
O=C(NCCCN1CCOCC1)c1ccc(Nc2ncc(Cl)c(-c3ccc(Cl)s3)n2)cc1	binding	competition with immobilised ligand	1 µM	67
CN(C)c1ncc(F)c(-c2cnn3ncccc23)n1	binding	–	1 µM	95
CCC(=N\O)/C(C)=C/c1ccc(F)cc1	cell-free assay	competition with immobilised ligand	1 µM	76
COc1cnc(Nc2cccc(S(N)(=O)=O)c2)nc1N1CCN(c2ccccc2)CC1	binding	competition with immobilised ligand	1 µM	100
c1cnn2ncc(-c3ccnc(N4CCC45COC5)n3)c2c1	binding	–	1 µM	100
CSc1cccnc1N1CCN(Cc2nc3ccccc3[nH]2)CC1	cell-free assay	competition with immobilised ligand	1 µM	77
CC(C)(C)c1ccc(-c2nc(CBr)nn2-c2cccc(O)c2)cc1	cell-free assay	competition with immobilised ligand	10 µM	73
FC(F)(F)Oc1cccc(-c2cnc3ccc(-c4ccncc4)nn23)c1	cell-free assay	competition with immobilised ligand	5 µM	62
COc1cc(-c2cn(C3CCc4c(F)cccc4N(CC(F)(F)F)C3=O)nn2)ccc1-n1cnc(C)c1 (centres unmarked)	cell-free assay	competition with immobilised ligand	1 µM	100
CN(c1nccc(-c2cnn3ncccc23)n1)C1CC1	binding	–	1 µM	83
O=C(NCC1CCOCC1)c1n[nH]cc1NC(=O)c1c(F)cccc1F	binding	competition with immobilised ligand	1 µM	87
